According to PubChem BioAssay:
Calls of active or inactive are those of the source.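 How the source made its calls, unless noted: active means fluorescence slope higher than the sample average by over 3 SD (cut at about -0.22 in these data, passing the limit was not always enough); inactive means the rest.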

Legend:
[1] = inhibitors of TNFa-induced NFkB p65 translocation, primary screen, imaging, HUVEC, MLSMR starter and 10KST1 sets (AID 438;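 active means inhibition above 20% together with a positive visual image hit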;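 further: compound added about 3h40 before a 20 min TNFalpha stimulation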;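 on inhibition: signal is the nuclear over cytoplasmic p65 intensity ratio per well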); conditions: HUVEC TNFa-induced p65 nuclear translocation; cell count: measured here: nuclei count (cytotoxicity indicator), at 2.08 µM; inhibition: at 2 µM, stronger effect = higher value, 0% TNFa-plus-vehicle, 100% no-TNFa wells
[2] = inhibitors of E-selectin induction by TNFa, primary screen, imaging, HUVEC, immunofluorescence, MLSMR starter and 10KST1 sets (AID 487;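 active means visually confirmed hit in the image check and inhibition above 20%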;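 on inhibition: signal is fraction of cell area covered by stained E-selectin grains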;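 on nuclei count: 100% = median nuclei count of all wells on the same plate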); conditions: HUVEC TNFalpha-induced E-selectin immunofluorescence imaging, at 2 µM; inhibition: stronger effect = higher value; nuclei count: measured here: cell number, toxicity
[3] = DUSP6 inhibitors restoring Erk phosphorylation by chemical complementation, primary imaging in DUSP6-transfected HeLa (AID 609;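 active means compounds giving at least 50% inhibition in the cell-based MKP-3 phosphatase rescue imaging test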;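 on inhibition: phospho-Erk level distribution per well compared with pooled transfected vehicle control wells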); conditions: HeLa MKP-3 transfected, phospho-Erk imaging KS statistic, at 10 µM, cells stimulated with TPA for 15 min
[4] = target: Dual specificity protein phosphatase 6 (Homo sapiens) (UniProt Q16828); assay: as above; conditions: HeLa MKP-3 transfected, phospho-Erk imaging KS statistic; at 10 µM; stronger effect = higher value; cells stimulated with TPA for 15 min
[5] = target: Voltage-gated potassium channel subunit beta-2 (Rattus norvegicus) (UniProt P62483); assay: KvBeta enzyme negative modulators, primary screen, biochemical, NADPH fluorescence (AID 622); conditions: recombinant KvBeta, 4-cyanobenzaldehyde reduction, at 10 µM, stronger effect = higher value;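 further: slope of raw intensity against log time taken from 70 to 1610 s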
[6] = target: Voltage-gated potassium channel subunit beta-2 (Rattus norvegicus) (UniProt P62483); assay: KvBeta positive modulators, primary screen, biochemical, NADPH fluorescence (AID 623;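 active means NADPH fluorescence slope more negative than the mean of all samples by about 3 SD, 99.7% confidence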;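 further: fluorescence intensity change per second fitted from 20 to 320 s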); conditions: Recombinant KvBeta, NADPH fluorescence decrease slope, 10 min; at 10 µM; stronger effect = lower value
[7] = target: Muscarinic acetylcholine receptor M4 (Homo sapiens) (UniProt P08173); assay: compounds altering M4/GIRK thallium flux, either direction, primary screen, M4 allosteric agonist project, cell-based, HEK293 M4/GIRK, BTC-AM (AID 625;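 active means fluorescence slope after compound addition differing from the mean of all tested samples at 99.7% confidence, mostly higher but some lower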;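 further: thallium influx through GIRK channels coupled to M4 in HEK293 cells with BTC-AM dye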); conditions: at 10 µM, actives lie on both sides
Outline: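 assay system = HEK293 cells with M4 receptor and GIRK channels | medium = pH 7.3 thallium assay buffer | doses = 10 µM final, single point | timing = cells overnight at 37 °C, BTC-AM loading 1 h, reads 2 min total | signal = BTC-AM fluorescence, 1 Hz kinetic reads | read-out = post-addition slope, 15–24 s, of baseline-normalized fluorescence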

[8] = inhibitors of larval lipid processing in zebrafish, primary screen, whole organism, PED6 fluorescence, gall bladder and intestine (AID 686;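 active means a full or partial loss of lipid-probe fluorescence in the fish gall bladder, intestine or both, judged by eye; inactive means no fluorescence loss, or compound toxic to the fish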;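 further: larvae 5 to 7 days old with five fish per well; signal comes from phospholipase A2 cleavage of quenched PED6 carried via bile; overnight exposure to compound and PED6 before scoring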); conditions: Zebrafish larvae PED6 lipid processing, fluorescence scoring; screened at 20 µM (by protocol)
Outline: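 Also added: quenched phospholipase substrate PED6, 100 nM final, ingested by larvae; System: zebrafish larvae, 5-7 d; Quantity: 5 larvae per well; Compound: 20 µM single dose; Schedule: overnight compound and PED6 incubation; Read-out: visual per-well fluorescence inhibition score; Measured by: By-eye fluorescence microscopy; Medium: E3.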

[9] = inhibitors of Chlamydomonas gravitaxis, primary screen, whole organism, Chlamydomonas reinhardtii, WT vs cilia-less mutant, absorbance, 96-well (AID 463189;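 active means inhibition at or above 50% relative to wild type and mutant plate controls; inactive means inhibition below 50%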;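 further: 0% = wild type cc124 cells in DMSO and 100% = ciliumless bld1 mutant cells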); conditions: OD600 absorbance, 2 days, at 10 µM, stronger effect = higher value
[10] = measured here: cell density z-score
[11] = measured here: nuclear c-Myc green intensity z-score
[12] = measured here: nuclear pErk red intensity z-score, stronger effect = higher value

Chain of Dual specificity protein phosphatase 6 (Homo sapiens) (Q16828 whole entry, looked up): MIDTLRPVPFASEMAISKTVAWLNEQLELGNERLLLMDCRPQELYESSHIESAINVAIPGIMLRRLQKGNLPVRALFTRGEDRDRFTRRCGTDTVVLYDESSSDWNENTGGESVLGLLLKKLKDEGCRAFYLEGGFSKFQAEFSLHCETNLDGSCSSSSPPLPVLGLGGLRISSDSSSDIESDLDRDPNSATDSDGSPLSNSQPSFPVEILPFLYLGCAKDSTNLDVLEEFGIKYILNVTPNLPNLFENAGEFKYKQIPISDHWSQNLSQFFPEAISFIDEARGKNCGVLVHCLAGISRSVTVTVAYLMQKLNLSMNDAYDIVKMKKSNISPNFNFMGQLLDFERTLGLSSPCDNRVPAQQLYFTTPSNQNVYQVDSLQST
Chain of Muscarinic acetylcholine receptor M4 (Homo sapiens) (P08173 whole entry, looked up): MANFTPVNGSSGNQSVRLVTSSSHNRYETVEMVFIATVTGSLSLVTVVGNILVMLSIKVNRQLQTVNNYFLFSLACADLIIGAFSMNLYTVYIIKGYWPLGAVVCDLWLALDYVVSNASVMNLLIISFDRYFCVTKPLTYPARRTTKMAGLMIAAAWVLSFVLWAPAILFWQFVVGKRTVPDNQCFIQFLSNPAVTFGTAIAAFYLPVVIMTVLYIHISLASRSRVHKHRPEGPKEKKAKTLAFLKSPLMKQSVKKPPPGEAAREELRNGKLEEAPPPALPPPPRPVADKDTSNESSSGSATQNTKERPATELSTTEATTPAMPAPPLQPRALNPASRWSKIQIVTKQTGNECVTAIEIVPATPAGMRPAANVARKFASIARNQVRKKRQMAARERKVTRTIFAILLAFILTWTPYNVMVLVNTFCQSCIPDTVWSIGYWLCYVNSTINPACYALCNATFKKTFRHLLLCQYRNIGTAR
Chain of Voltage-gated potassium channel subunit beta-2 (Rattus norvegicus) (P62483 whole entry, looked up): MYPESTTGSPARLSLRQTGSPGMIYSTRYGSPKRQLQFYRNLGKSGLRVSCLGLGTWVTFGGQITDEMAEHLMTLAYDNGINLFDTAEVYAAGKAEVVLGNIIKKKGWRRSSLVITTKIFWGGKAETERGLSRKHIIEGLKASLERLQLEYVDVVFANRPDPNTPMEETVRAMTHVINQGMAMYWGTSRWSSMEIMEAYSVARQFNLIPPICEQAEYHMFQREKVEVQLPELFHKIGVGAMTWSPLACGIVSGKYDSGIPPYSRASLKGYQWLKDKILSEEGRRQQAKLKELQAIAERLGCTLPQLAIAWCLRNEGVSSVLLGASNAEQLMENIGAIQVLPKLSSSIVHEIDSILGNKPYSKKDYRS

| SMILES | cell count [1] | inhibition [1] | inhibition [2] | nuclei count [2] | z-score [3, 10] | z-score [3, 11] | z-score [3, 12] | inhibition [4] | fluorescence slope [5] | NADPH fluorescence slope [6] | fluorescence slope [7] | outcome [8] | inhibition [9] |
| --- | --- | --- | --- | --- | --- | --- | --- | --- | --- | --- | --- | --- | --- |
| CCN(CC)c1nc(C)c2c(c1C#N)CC(C)(C)OC2 | 491 | -5.9% (inactive) | -142% (inactive) | 118% | -2.08 | 0.916 | -0.636 | 13.4% (inactive) | -0.462 (inactive) | -1.1e-05 (inactive) | 0.00447 (inactive) | inactive | -9.09% (inactive) |
| Nc1nnnn1/N=C/c1cccs1 | 656 | -4.7% (inactive) | -50.1% (inactive) | 124% | -0.3 | -1.24 | -0.836 | -8.95% (inactive) | -0.483 (inactive) | -6.6e-05 (inactive) | 0.00656 (inactive) | inactive | 17.8% (inactive) |
| Cn1c(=O)c2c(nc(Br)n2CCSc2nc3ccccc3o2)n(C)c1=O | 608 | -8.8% (inactive) | 32.7% (inactive) | 175% | -0.0761 | 0.135 | -1.22 | 17.4% (inactive) | -0.346 (inactive) | -7e-06 (inactive) | 0.00576 (inactive) | inactive | 45.2% (inactive) |
| Cc1nnc(SCC(=O)N2CCOCC2)c2ccccc12 | 489 | 7.8% (inactive) | -38.5% (inactive) | 135% | 0.531 | 1.47 | 0.934 | 1.63% (inactive) | -0.534 (inactive) | -0.000118 (inactive) | 0.00485 (inactive) | inactive | -5.11% (inactive) |
| COc1ccc(C2C(C(C)=O)=C(O)C(=O)N2c2nccs2)cc1OC (stereo unspecified) | 651 | -8.9% (inactive) | -2.2% (inactive) | 87.4% | -0.646 | -0.662 | -0.478 | -7.67% (inactive) | -0.5 (inactive) | -0.000231 (inactive) | 0.00821 (inactive) | inactive | -3.88% (inactive) |
| CCN(CC)CCCN1C(=O)C(=O)/C(=C(/O)c2ccc(OC)cc2)C1c1ccco1 (stereo unspecified) | 651 | -11.9% (inactive) | 43.5% (inactive) | 185% | 0.516 | 0.587 | 0.462 | -0.233% (inactive) | -0.471 (inactive) | -0.000107 (inactive) | 0.0055 (inactive) | inactive | -7.38% (inactive) |
| C=CCn1c(=O)c(C(=O)NCCN(CC)CC)c(O)c2ccccc21 | 560 | 0% (inactive) | -97% (inactive) | 170% | 1.11 | -0.484 | 1.3 | 27.8% (inactive) | -0.368 (inactive) | -2.4e-05 (inactive) | 0.00442 (inactive) | inactive | 42.6% (inactive) |
| N#Cc1c(N)nc(SCC(=O)NCc2ccc3c(c2)OCO3)c(C#N)c1-c1cccs1 | 577 | -0.3% (inactive) | 53.2% (inactive) | 115% | 0.98 | 1.31 | -0.212 | 6.04% (inactive) | -0.493 (inactive) | -6.7e-05 (inactive) | 0.00636 (inactive) | inactive | -14% (inactive) |
| CCc1nc(NCC2CCCO2)c(C#N)c2c1COC(C)(C)C2 (stereo unspecified) | 550 | -12.7% (inactive) | 2% (inactive) | 127% | -0.137 | -0.0587 | 0.863 | 1.9e-07% (inactive) | -0.316 (inactive) | -4e-05 (inactive) | 0.00695 (inactive) | inactive | -12.9% (inactive) |
| O=C(NCc1cccnc1)NC(C(F)(F)F)C(F)(F)F | 671 | -1.2% (inactive) | -24.5% (inactive) | 148% | 0.957 | -0.408 | -4.89 | 1.63% (inactive) | -0.454 (inactive) | -5.1e-05 (inactive) | 0.00444 (inactive) | inactive | -3.5% (inactive) |
| Cc1cc(=O)oc(C)c1C(=O)n1nc(C)c2c1C[C@@H]1[C@H]2C1(C)C | 553 | -3.8% (inactive) | -44.9% (inactive) | 176% | 0.489 | 0.72 | -1.17 | 15.9% (inactive) | -0.403 (inactive) | -3.7e-05 (inactive) | 0.00461 (inactive) | inactive | -9.72% (inactive) |
| CCCCn1c(=O)n(C)c(=O)c2c3c(sc21)COC(C)(C)C3 | 589 | -5.2% (inactive) | -64.5% (inactive) | 144% | -0.346 | -0.449 | -0.806 | 1.63% (inactive) | -0.447 (inactive) | -1.3e-06 (inactive) | 0.00382 (inactive) | inactive | 43.8% (inactive) |
| N#Cc1nc(COc2ccc(Br)cc2)oc1N1CCN(Cc2ccccc2)CC1 | 444 | 2% (inactive) | -74.5% (inactive) | 138% | 0.98 | 0.14 | -0.518 | 12.7% (inactive) | -0.444 (inactive) | -2.9e-05 (inactive) | 0.00951 (inactive) | inactive | 12.9% (inactive) |
| CC1(C)CC(=O)C2=C(C1)OC(N)=C(C#N)C21C(=O)N(CN2CCOCC2)c2ccccc21 (stereo unspecified) | 371 | -2.9% (inactive) | -122% (inactive) | 138% | 0.502 | -1.1 | -1.15 | 19.4% (inactive) | -0.479 (inactive) | -3.3e-05 (inactive) | 0.00562 (inactive) | inactive | 36.4% (inactive) |
| CCC(=O)Nc1nc2ccccc2n1Cc1ccccc1C | 480 | -2.1% (inactive) | -158% (inactive) | 114% | 0.4 | 0.0083 | 0.265 | -3.97% (inactive) | -0.407 (inactive) | 1.4e-06 (inactive) | 0.00508 (inactive) | inactive | -13.6% (inactive) |
| N#Cc1nc(-c2ccc(F)cc2)oc1N1CCCC1 | 706 | -7.6% (inactive) | 24.6% (inactive) | 148% | 1.01 | 1.06 | 0.859 | 9.07% (inactive) | -0.348 (inactive) | -9.4e-06 (inactive) | 0.0076 (inactive) | inactive | -3.17% (inactive) |
| CCSc1nc2sc3c(c2c2nnc(SCC(=O)NCc4ccco4)n12)CCCC3 | 550 | -5.1% (inactive) | -12.4% (inactive) | 178% | -0.011 | -1.17 | -1.17 | 1.9e-07% (inactive) | -0.399 (inactive) | -1.1e-05 (inactive) | 0.00576 (inactive) | inactive | 9.13% (inactive) |
| Cn1c(Cn2cnc(Cl)c2Cl)nc2ccccc21 | 583 | 0.2% (inactive) | -75.8% (inactive) | 138% | 0.873 | 1.34 | 0.561 | 12.8% (inactive) | -0.454 (inactive) | -8.5e-05 (inactive) | 0.00447 (inactive) | inactive | 21.9% (inactive) |
| Cc1cc(N2C(=O)C(=O)/C(=C(/O)c3ccccc3)C2c2cccs2)no1 (stereo unspecified) | 668 | 0.1% (inactive) | -91.9% (inactive) | 165% | 0.267 | -0.396 | -0.163 | 6.04% (inactive) | -0.486 (inactive) | -1.4e-05 (inactive) | 0.00578 (inactive) | inactive | 24.8% (inactive) |
| COC(=O)c1ccc(C2/C(=C(/O)c3ccc(OC)cc3)C(=O)C(=O)N2Cc2ccco2)cc1 (stereo unspecified) | 603 | -5.8% (inactive) | -47.8% (inactive) | 96.4% | -1.62 | 0.429 | -2.41 | -4.59% (inactive) | -0.4 (inactive) | 4.5e-06 (inactive) | 0.0058 (inactive) | inactive | -8.72% (inactive) |
| Cc1c(O)c(CN2CCCC2)cc2c1oc(=O)c1ccccc12 | 602 | 3.3% (inactive) | 92.9% (active) | 77.2% | 0.99 | 0.189 | -0.00827 | -8.95% (inactive) | -0.44 (inactive) | -2.9e-05 (inactive) | 0.00331 (inactive) | inactive | 17.4% (inactive) |
| Cn1c(OCc2cccnc2)nc2c1c(=O)n(Cc1ccc(Br)cc1)c(=O)n2C | 723 | -15.3% (inactive) | -75% (inactive) | 172% | -1.07 | -0.35 | 0.344 | -5.95% (inactive) | -0.475 (inactive) | -4e-05 (inactive) | 0.00549 (inactive) | inactive | 32.6% (inactive) |
| CCOC(=O)C1=C(N)n2c(s/c(=C\c3ccco3)c2=O)=C(C(=O)OC(C)C)C1c1ccco1 (stereo unspecified) | 383 | -7.4% (inactive) | -126% (inactive) | 166% | 0.588 | -1.67 | 1.18 | -4.59% (inactive) | -0.46 (inactive) | -7.4e-05 (inactive) | 0.00444 (inactive) | inactive | 27.2% (inactive) |
| CCCSc1nnc2n(Cc3ccccc3)c(=O)c3c4c(sc3n12)CCC4 | 405 | -0.7% (inactive) | -31.5% (inactive) | 170% | 0.317 | -0.563 | 1.11 | -4.59% (inactive) | -0.453 (inactive) | -0.000111 (inactive) | 0.00548 (inactive) | inactive | 9.79% (inactive) |
| Nc1nc2n(n1)C(c1ccc(F)cc1)CC(c1ccc(F)cc1)N2 (stereo unspecified) | 346 | -13.8% (inactive) | -43.3% (inactive) | 97% | -0.282 | 0.742 | -0.273 | 5.65% (inactive) | -0.457 (inactive) | -5.2e-05 (inactive) | 0.00499 (inactive) | inactive | 19.7% (inactive) |
| COc1ccccc1C1/C(=C(/O)c2ccc(OC(C)C)cc2)C(=O)C(=O)N1c1cc(C)on1 (stereo unspecified) | 437 | -8.5% (inactive) | -118% (inactive) | 148% | 1.18 | -0.452 | -0.964 | 9.37% (inactive) | -0.438 (inactive) | -0.000335 (active) | 0.006 (inactive) | inactive | -0.61% (inactive) |
| Cc1cc(NCCNC2=CC(=O)CCC2)nc2ccccc12 | 473 | -10.2% (inactive) | -41.3% (inactive) | 148% | -0.963 | 1.28 | -0.176 | -3.97% (inactive) | -0.431 (inactive) | -4.6e-05 (inactive) | 0.0072 (inactive) | inactive | -12.8% (inactive) |
